The nature of series [1]: Solubility at pH 6.0 was determined. The settings on record: buffer. The format is physicochemical. The method in brief: (§1)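 About 2 mg solid shaken 18 h at 25 °C in the dark, then settled 30 min. pH rechecked (±0.2, readjusted, then 60 min re-equilibration). Centrifuged 1000g 15 min, 0.2 μm filtered, diluted 1:1 with MeCN. Assayed by RP18 HPLC, UV 295 nm, against a 3-point standard curve.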

Series [2] deals with WIL2. The series can be described thus: Growth inhibitory activity against human lymphoblastoid W1L2 cell line in presence of 10 uM thymidine/50 uM hypoxanthine. The format is functional, cell-based. Put shortly:
(§2)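 IC50 read by cell counting. For the folate-rescue arm, W1L2 medium carried 10 μM thymidine plus 50 μM hypoxanthine. Values are mean ± SD or individual results.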

A short description of series [3]: Growth inhibitory activity against human lymphoblastoid W1L2:R865 cell line. It is filed as functional, cell-based. The method in brief:
as §2

Series [4] in a line: Solubility at pH 7.4 was determined. The format is physicochemical. As to conditions: buffer. The method in brief: as §1
The test system of series [5] is WIL2. In words: Growth inhibitory activity against human lymphoblastoid W1L2 cell line. The format is functional, cell-based. Put shortly:
as §2

Series [6] in a line: Solubility at pH 7.4. It is filed as physicochemical. As to conditions: buffer. Put shortly:
as §1

A short description of series [7]: Solubility at pH 6.0. The format is physicochemical. The settings on record: buffer. The method in brief: as §1
In another series the test system is Proteasome. The series can be described thus: Chymotryptic inhibitory activity against 26S proteasome. The format is functional, subcellular.

In brackets after ≈: the same amount, converted by molar mass. Where only a bound is given, the exact number is not on record here.

As usually defined, the solubility is the dissolved amount per volume that the medium holds. A word on the IC50: it is the midpoint of a concentration-inhibition curve. For the compound `C#CCN(Cc1cc2c(=O)n(C)c(CN3CCN(CCO)CC3)nc2cc1Cl)c1ccc(C(=O)NCc2cccnc2)cc1`, the solubility amounted to 992 µM (≈ 609 µg/mL) in series [1] and 75 µM (≈ 46.1 µg/mL) in series [4]. The IC50 in the series on WIL2 [2] is 7.1 nM; in series [3], 22000 nM; in the series with WIL2 [5], 7 nM.

As for `C#CCN(Cc1cc2c(=O)n(C)c(CN3CCCC3)nc2cc1Cl)c1ccc(C(=O)NCc2cccnc2)cc1`, the IC50 in the series with WIL2 [2] stood at 0.76 nM; in series [3], 24000 nM; in the series on WIL2 [5], 0.7 nM.

For the compound `C#CCN(Cc1cc2c(=O)n(CC(=O)N3CCCCC3)c(CN3CCCCC3)nc2cc1Cl)c1ccc(C(=O)NCc2cccnc2)cc1`, the results for the IC50 (in the series with WIL2 [2]; in series [3]; in the series on WIL2 [5]) were 7.4 nM, above 50000 nM and 8.4 nM, respectively.

`C#CCN(Cc1cc2c(=O)n(C)c(CN3CCN(CC)CC3)nc2cc1Cl)c1ccc(C(=O)NCc2cccnc2)cc1`: the solubility in series [1] worked out at 1760 µM (≈ 1060 µg/mL); in series [4] it was 286 µM (≈ 171 µg/mL). Besides, the IC50 was determined as 0.78 nM in the series on WIL2 [2], 22000 nM in series [3] and 0.78 nM with WIL2 [5].

`C#CCN(Cc1cc2c(O)nc(C)nc2cc1Br)c1ccc(C(=O)NCc2cccnc2)cc1`: the IC50 was 2.2 nM with WIL2 [2], 610 nM in series [3] and 2.8 nM in the series with WIL2 [5]. The values for the solubility in series [6] and in series [7] were 2.3 µM (≈ 1.19 µg/mL) and below 1 µM, respectively.

In the case of `C#CCN(Cc1cc2c(=O)n(C)c(CN3CCN(C)CC3)nc2cc1Cl)c1ccc(C(=O)NCc2cccnc2)cc1`, the solubility in series [1] was 636 µM (≈ 372 µg/mL); in series [4], 146 µM (≈ 85.3 µg/mL). In addition, the IC50 in the series with WIL2 [2] was determined as 0.32 nM; in series [3], 13000 nM; in the series on Proteasome, 3000 nM; in the series with WIL2 [5], 0.49 nM.

In the case of `C#CCN(Cc1cc2c(=O)n(C)c(CN3CCC(O)CC3)nc2cc1Cl)c1ccc(C(=O)NCc2cccnc2)cc1`, the values for the solubility in series [1] and in series [4] were 2 µM (≈ 1.17 µg/mL) and 0.5 µM (≈ 0.293 µg/mL), respectively. The IC50 in the series on WIL2 [2] was 0.7 nM; in series [3], 18000 nM; with WIL2 [5], 0.72 nM.

For the compound `C#CCN(Cc1cc2c(=O)n(C)c(CN3CCN(C)CC3)nc2cc1Cl)c1ccc(C(=O)NCCCn2ccnc2)cc1`, the solubility in series [1] amounted to 934 µM (≈ 561 µg/mL); in series [4] it was 96 µM (≈ 57.7 µg/mL). In addition, the half-maximal inhibitory concentration (IC50) with WIL2 [2] amounted to 2.3 nM; in series [3], 18000 nM; in the series with WIL2 [5] it was 2.1 nM.

In the case of `C#CCN(Cc1cc2c(=O)n(C)c(CN3CCCCC3)nc2cc1Cl)c1ccc(C(=O)NCCCn2cncn2)cc1`, the solubility was 80 µM (≈ 47 µg/mL) in series [1] and 6 µM (≈ 3.52 µg/mL) in series [4]. The IC50 in the series on WIL2 [2] is 800 nM; in series [3], 20000 nM; in the series on WIL2 [5] it was 840 nM.

`C#CCN(Cc1cc2c(=O)n(C)c(CN3CCC[C@H]3C(=O)OC)nc2cc1Cl)c1ccc(C(=O)NCc2cccnc2)cc1`: the results for the half-inhibitory concentration (IC50) (in the series on WIL2 [2]; in series [3]; with WIL2 [5]) were 14 nM, 24000 nM and 18 nM, respectively.

Turning to `C#CCN(Cc1cc2c(=O)n(C)c(CN3CCN(c4ccccc4)CC3)nc2cc1Cl)c1ccc(C(=O)NCc2cccnc2)cc1`, the solubility in series [1] was found to be 23 µM (≈ 14.9 µg/mL); in series [4] it was 5 µM (≈ 3.23 µg/mL). Also, the results for the IC50 (with WIL2 [2]; in series [3]; in the series on WIL2 [5]) were 5.4 nM, 940 nM and 7.2 nM, respectively.

For `C#CCN(Cc1cc2c(=O)n(CC(=O)N(CC)CC)c(CN3CCCCC3)nc2cc1Cl)c1ccc(C(=O)NCc2cccnc2)cc1`, the solubility in series [1] and in series [4] was 2 µM (≈ 1.34 µg/mL) each time. Besides, the IC50 in the series with WIL2 [2] worked out at 8.4 nM; in series [3], 19000 nM; in the series on WIL2 [5] it was 9.4 nM.

Turning to `C#CCN(Cc1cc2c(=O)n(CC(=O)OC)c(CN3CCCCC3)nc2cc1Cl)c1ccc(C(=O)NCc2cccnc2)cc1`, the figures for the IC50 (in the series on WIL2 [2]; in series [3]; in the series with WIL2 [5]) were 9.6 nM, 23000 nM and 11 nM, respectively.

Take `C#CCN(Cc1cc2c(=O)n(C)c(CN(CC)CC)nc2cc1Cl)c1ccc(C(=O)NCc2cccnc2)cc1`: the IC50 with WIL2 [2] was 0.73 nM; in series [3], above 50000 nM; in the series with WIL2 [5], 0.71 nM.

On to `C#CCN(Cc1cc2c(=O)n(C)c(CN3CCOCC3)nc2cc1Cl)c1ccc(C(=O)NCc2cccnc2)cc1`, for which the solubility in series [1] was 3 µM (≈ 1.71 µg/mL); in series [4], 2 µM (≈ 1.14 µg/mL). Moreover, the IC50 stood at 2 nM in the series on WIL2 [2], 19000 nM in series [3] and 2 nM in the series on WIL2 [5].

As to `C#CCN(Cc1cc2c(=O)n(C)c(CN3CCCCC3)nc2cc1Cl)c1ccc(C(=O)NCc2cccnc2)cc1`, the IC50 in the series on WIL2 [2] amounted to 0.78 nM; in series [3], 14000 nM; in the series on WIL2 [5], 0.8 nM.

For the origin of these results see ChEMBL document CHEMBL1135972 (J Med Chem, 2002).
